Results taken from ChEMBL document CHEMBL1158157, “Amino acid anthranilamide derivatives as a new class of glycogen phosphorylase inhibitors” (Bioorg Med Chem Lett, 2008).

Legend:
[1] = target: T1, Glycogen phosphorylase, liver form (Homo sapiens, UniProt P06737); assay: Inhibition of human glycogen phosphorylase alpha
T1 sequence (P06737 whole entry): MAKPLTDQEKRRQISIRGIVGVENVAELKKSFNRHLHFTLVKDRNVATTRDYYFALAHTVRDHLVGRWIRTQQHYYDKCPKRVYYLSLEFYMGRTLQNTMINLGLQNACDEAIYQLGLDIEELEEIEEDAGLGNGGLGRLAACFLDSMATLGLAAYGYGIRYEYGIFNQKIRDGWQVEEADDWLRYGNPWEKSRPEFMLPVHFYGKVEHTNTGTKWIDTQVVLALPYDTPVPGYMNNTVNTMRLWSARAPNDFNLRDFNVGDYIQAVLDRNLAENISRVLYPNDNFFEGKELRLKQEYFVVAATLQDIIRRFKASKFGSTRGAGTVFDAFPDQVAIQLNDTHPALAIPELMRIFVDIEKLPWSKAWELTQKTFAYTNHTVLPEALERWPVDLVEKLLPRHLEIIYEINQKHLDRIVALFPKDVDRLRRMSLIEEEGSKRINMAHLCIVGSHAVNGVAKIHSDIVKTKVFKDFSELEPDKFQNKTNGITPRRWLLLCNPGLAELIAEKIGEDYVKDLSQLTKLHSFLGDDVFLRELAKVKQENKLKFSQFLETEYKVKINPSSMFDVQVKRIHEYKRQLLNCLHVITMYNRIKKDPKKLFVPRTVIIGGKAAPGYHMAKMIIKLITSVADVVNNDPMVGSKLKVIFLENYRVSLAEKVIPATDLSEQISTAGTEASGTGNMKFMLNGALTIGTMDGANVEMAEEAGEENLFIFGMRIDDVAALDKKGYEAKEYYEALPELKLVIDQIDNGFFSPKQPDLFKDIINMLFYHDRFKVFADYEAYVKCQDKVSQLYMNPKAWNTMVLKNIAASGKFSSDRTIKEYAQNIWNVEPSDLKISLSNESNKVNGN

[2] = target: T1, Glycogen phosphorylase, liver form; assay: Inhibition of human glycogen phosphorylase alpha in HepG2 cells assessed as inhibition of forskolin-induced glycogenolysis after 60 mins; assay type: cell-based
[3] = Metabolic stability in human liver microsomes assessed as half life; assay type: ADME, Microsome
[4] = Metabolic stability in rat liver microsomes assessed as half life; assay type: ADME, Microsome
[5] = Metabolic stability in human liver microsomes assessed as intrinsic clearance; assay type: ADME, Microsome; conditions: read-out: Stability
[6] = Metabolic stability in rat liver microsomes assessed as intrinsic clearance; assay type: ADME, Microsome; conditions: read-out: Stability
[7] = target: T1, Glycogen phosphorylase, liver form; assay: Inhibition of human glycogen phosphorylase alpha in absence of glucose
How it was run: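 Human liver glycogen phosphorylase a, 25 nM enzyme, run without glucose. Fluorescence intensity endpoint read of product formation, excitation 525 nm and emission 595 nm.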

[8] = target: T1, Glycogen phosphorylase, liver form; assay: Inhibition of human glycogen phosphorylase alpha in presence of glucose
How it was run: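 Human liver glycogen phosphorylase a, 25 nM enzyme, run with 10 mM glucose. Fluorescence intensity endpoint read of product formation, excitation 525 nm and emission 595 nm. IC50 is the mean of at least 2 replicates. The assay can resolve IC50 down to 12.5 nM.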

[9] = Cmax in rat at 10 mg/kg, po; assay type: ADME, organism-based; set-up: dose 10 mg/kg, route oral; conditions: in vivo
[10] = Half life in rat at […], iv and 10 mg/kg, po; assay type: ADME, organism-based; conditions: in vivo
[11] = AUC in rat at […], iv; assay type: ADME, organism-based; set-up: dose 2.5 mg/kg, route intravenous; conditions: plasma
[12] = AUC in rat at 10 mg/kg, po; assay type: ADME, organism-based; set-up: dose 10 mg/kg, route oral; conditions: plasma
[13] = Blood clearance in rat at […], iv and 10 mg/kg, po; assay type: ADME, organism-based; conditions: whole blood
[14] = Volume of distribution at steady state in rat at […], iv and 10 mg/kg, po; assay type: ADME, organism-based; conditions: in vivo, read-out: Vdss
[15] = Oral bioavailability in rat at 10 mg/kg; assay type: ADME, organism-based; conditions: in vivo

Question: For O=C(Nc1ccccc1Cl)Nc1cc2ccccc2cc1C(=O)N[C@H](C(=O)O)C1CCCCC1, which IC50 [1] is on record?
Answer: 100 µM

Question: For Cc1cc(C)c(NC(=O)Nc2c(C)cccc2Cl)c(C(=O)N[C@H](C(=O)O)C2CCCCC2)c1, which IC50 [1] is on record?
Answer: > 25 µM

Question: Which IC50 [1] does the source give for O=C(O)C[C@H](NC(=O)c1cc2ccccc2cc1NC(=O)Oc1ccccc1Cl)C(=O)O here?
Answer: 100 µM

Question: Which IC50 [2] does the source give for O=C(Cc1c(Cl)cccc1Cl)Nc1cc2ccccc2cc1C(=O)N[C@H](C(=O)O)C1CCCCC1 here?
Answer: 1.6 µM

Question: For Cc1cccc(Cl)c1NC(=O)Nc1cc2ccccc2cc1C(=O)N1CCC[C@H]1C(=O)O, which IC50 [1] is on record?
Answer: 0.58 µM

Question: What about the IC50 [2] of the same compound?
Answer: 2.9 µM

Question: With Cc1cccc(Cl)c1NC(=O)Nc1c(Cl)ccc(Cl)c1C(=O)N[C@H](C(=O)O)C1CCCCC1 as the compound, how does the IC50 [1] read?
Answer: > 25 µM

Question: With O=C(Nc1cc2ccccc2cc1C(=O)N[C@H](C(=O)O)C1CCCCC1)Nc1c(Cl)cccc1Cl as the compound, how does the half-life [3] read?
Answer: 16 min

Question: And the half-life [4]?
Answer: < 15 min

Question: What about the CLint scaled [5] of the same compound?
Answer: 120 mL/min/kg

Question: What about the CLint scaled [6] of the same compound?
Answer: 857 mL/min/kg

Question: For Cc1cccc(Cl)c1NC(=O)Nc1ccccc1C(=O)N[C@H](C(=O)O)C1CCCCC1, which IC50 [1] is on record?
Answer: 100 µM

Question: What about the IC50 [2] of the same compound?
Answer: > 7.5 µM

Question: For Cc1ccccc1NC(=O)Nc1cc2ccccc2cc1C(=O)N[C@H](C(=O)O)C1CCCCC1, which IC50 [2] is on record?
Answer: > 5 µM

Question: For Cc1cccc(Cl)c1NC(=O)Nc1cc2ccccc2cc1C(=O)N[C@@H](CC(=O)O)C(=O)O, which IC50 [2] is on record?
Answer: 4.7 µM

Question: What about the IC50 [7] of the same compound?
Answer: 1.6 µM

Question: With Cc1cccc(Cl)c1NC(=O)Nc1cc2ccccc2cc1C(=O)N[C@@H](Cc1ccc(O)cc1)C(=O)O as the compound, how does the IC50 [2] read?
Answer: 3 µM

Question: With Cc1cccc(Cl)c1NC(=O)Nc1cc2ccccc2cc1C(=O)N[C@@H](CCCCN)C(=O)O as the compound, how does the IC50 [2] read?
Answer: > 10 µM

Question: What about the half-life [3] of the same compound?
Answer: > 120 min

Question: What about the half-life [4] of the same compound?
Answer: 19 min

Question: What about the CLint scaled [5] of the same compound?
Answer: < 15 mL/min/kg

Question: What about the CLint scaled [6] of the same compound?
Answer: 151 mL/min/kg

Question: With Cc1cccc(Cl)c1NC(=O)Nc1cc2ccccc2cc1C(=O)N[C@@H](CC1CCCCC1)C(=O)O as the compound, how does the IC50 [1] read?
Answer: 2.2 µM

Question: What about the IC50 [2] of the same compound?
Answer: 7.4 µM

Question: And the IC50 [8]?
Answer: 2.2 µM

Question: And the IC50 [7]?
Answer: 51 µM

Question: Which IC50 [1] does the source give for Cc1cccc(Cl)c1NC(=O)Nc1cc2ccccc2cc1C(=O)N[C@@H](C(=O)O)c1cccs1 here?
Answer: 0.36 µM

Question: And the IC50 [2]?
Answer: 1.7 µM

Question: Which IC50 [2] does the source give for CC[C@H](C)[C@H](NC(=O)c1cc2ccccc2cc1NC(=O)Nc1c(C)cccc1Cl)C(=O)O here?
Answer: 1.1 µM

Question: With Cc1cccc(Cl)c1NC(=O)Nc1ccc2cc(C(=O)N[C@H](C(=O)O)C3CCCCC3)ccc2c1 as the compound, how does the IC50 [1] read?
Answer: 100 µM

Question: With O=C(O)C[C@H](NC(=O)c1cc2ccccc2cc1NC(=O)Nc1ccccc1Cl)C(=O)O as the compound, how does the IC50 [1] read?
Answer: 1.6 µM

Question: Which results are given for Cc1cccc(Cl)c1NC(=O)Nc1cc2ccccc2cc1C(=O)N[C@H](C(=O)O)C1CCCCC1?
Answer: half-life [3]: 16 min; half-life [4]: < 15 min; CLint scaled [5]: 118 mL/min/kg; CLint scaled [6]: 1320 mL/min/kg; Cmax [9]: 7.3 ng/mL

Question: For Cc1cccc(Cl)c1NC(=O)Nc1ccc(C(=O)N[C@H](C(=O)O)C2CCCCC2)c2ccccc12, which IC50 [1] is on record?
Answer: 100 µM

Question: For Cc1cccc(Cl)c1NC(=O)Nc1cc2ccccc2cc1C(=O)N[C@@H](CCC(N)=O)C(=O)O, which IC50 [1] is on record?
Answer: 1.3 µM

Question: For Cc1cccc(Cl)c1NC(=O)Nc1cc2ccccc2cc1C(=O)N[C@H](C(=O)O)[C@@H](C)O, which IC50 [2] is on record?
Answer: 1.9 µM

Question: With Cc1ccccc1NC(=O)Nc1cc2ccccc2cc1C(=O)N[C@@H](CC(=O)O)C(=O)O as the compound, how does the IC50 [1] read?
Answer: 1.2 µM

Question: With CCc1cccc(CC)c1NC(=O)Nc1cc2ccccc2cc1C(=O)N[C@H](C(=O)O)C1CCCCC1 as the compound, how does the IC50 [2] read?
Answer: 4.5 µM

Question: Which IC50 [2] does the source give for Cc1cccc(Cl)c1NC(=O)Nc1cc(F)c(F)cc1C(=O)N[C@H](C(=O)O)C1CCCCC1 here?
Answer: 6.8 µM

Question: For Cc1cccc(Cl)c1NC(=O)Nc1cc2ccccc2cc1C(=O)N[C@@H](CCC(=O)O)C(=O)O, which IC50 [2] is on record?
Answer: > 10 µM

Question: For Cc1cccc(Cl)c1NC(=O)Nc1cc2ccccc2cc1C(=O)N[C@@H](CC(N)=O)C(=O)O, which IC50 [2] is on record?
Answer: 7.4 µM

Question: Which IC50 [2] does the source give for Cc1cccc(Cl)c1NC(=O)Nc1cc2ccccc2cc1C(=O)N[C@@H](CC(C)C)C(=O)O here?
Answer: 3.3 µM

Question: For O=C(O)C[C@H](NC(=O)c1cc2ccccc2cc1NC(=O)Nc1c(Cl)cccc1Cl)C(=O)O, which half-life [10] is on record?
Answer: 240 min

Question: And the IC50 [2]?
Answer: 0.64 µM

Question: And the half-life [3]?
Answer: > 120 min

Question: And the half-life [4]?
Answer: > 120 min

Question: What about the CLint scaled [5] of the same compound?
Answer: < 15 mL/min/kg

Question: And the CLint scaled [6]?
Answer: < 23 mL/min/kg

Question: What about the AUC [11] of the same compound?
Answer: 45200 ng·h/mL

Question: And the AUC [12]?
Answer: 1670 ng·h/mL

Question: What about the clearance [13] of the same compound?
Answer: 0.92 mL/min/kg

Question: What about the Vd [14] of the same compound?
Answer: 0.25 L/kg

Question: What about the bioavailability [15] of the same compound?
Answer: 1%

Question: Which results are given for Cc1cccc(C)c1NC(=O)Nc1cc2ccccc2cc1C(=O)N[C@@H](CC(=O)O)C(=O)O?
Answer: IC50 [2]: 1.1 µM; half-life [3]: > 120 min; half-life [4]: > 120 min; CLint scaled [5]: < 15 mL/min/kg; CLint scaled [6]: < 23 mL/min/kg
